# Measurements from different studies.
# Lines come from different studies, so protocols differ.
# Target: Dual specificity mitogen-activated protein kinase kinase 1 (MAP2K1, Homo sapiens, UniProt Q02750)
Compound,observed,action,method,cells,concentration,endpoint,result
CCN(CC)CCNC(=O)c1c(C)[nH]c(/C=C2\C(=O)Nc3ccc(F)cc32)c1C,enzyme activity,inhibitor,,,0.1 µM,remaining activity,79%
CN(C(=O)c1ccccc1)c1cc(N(C)c2ccc3c(c2)CCc2ccc(C(=O)NCCN4CCOCC4)cc2C3=O)ccc1F,cell-free assay,,competition with immobilised ligand,,1 µM,remaining binding,100%
CCN1CCN(Cc2ccc(NC(=O)c3ccc(C)c(Oc4ccnc5[nH]ccc45)c3)cc2C(F)(F)F)CC1,target engagement in cells,inhibitor,chemoproteomics,Huh-7,1 µM,inhibition,-41.7%
CC(C)(C)c1nc(-c2cccc(NS(=O)(=O)c3c(F)cccc3F)c2F)c(-c2ccnc(N)n2)s1,enzyme activity,inhibitor,radiometric,,1 µM,remaining activity,94%
Cc1ccc(C(=O)NCc2ccsc2)cc1C#Cc1cn(C(C)C)c2ncnc(N)c12,enzyme activity,inhibitor,,,1 µM,activity vs control,93%
COc1cccc(-c2cc(=O)c3ccccc3o2)c1N,cell-free assay,,,,0.5 µM,remaining signal,69.1%
CC(C)CC(=O)N1CCc2nc(-c3ccc(Br)cc3)nc(N(C)Cc3ccccc3)c2C1,cell-free assay,,competition with immobilised ligand,,0.1 µM,remaining binding,100%
COc1cc(Nc2cnc(C#N)c(O[C@H](C)CN(C)C)n2)ncc1-c1cnn(C)c1,enzyme activity,inhibitor,radiometric,,1 µM,remaining activity,80%
O=C(Nc1cnn(-c2csc(C(=O)NC3COC3)c2)c1)Nc1c(F)cccc1Cl,enzyme activity,inhibitor,,,5 µM,remaining activity,107%
FC(F)c1nc2ccccc2n1-c1nc(N2CCOCC2)nc(N2CCOCC2)n1,enzyme activity,inhibitor,,,10 µM,remaining activity,83%
Nc1nc(NC2CCCCC2)sc1C(=O)c1ccccc1,enzyme activity,inhibitor,,,10 µM,remaining activity,68%
Cc1nccc(COC(=O)N2C[C@@H]3[C@@H](CNC(=O)c4ccc5[nH]nnc5c4)[C@@H]3C2)n1,cell-free assay,,competition with immobilised ligand,,1 µM,remaining binding,92%
CCN(CC)c1ccc(C2=NNC(=O)CC2C)cc1[N+](=O)[O-] (centres unmarked),enzyme activity,inhibitor,,,10 µM,remaining activity,126%
CCCOc1ccc(OC)c(F)c1C(=O)c1ccc(C(=O)N[C@@H]2CNC[C@H]2NC(=O)c2ccc3[nH]ncc3c2)cc1,enzyme activity,inhibitor,,,10 µM,remaining activity,101%
O=C(CSc1nc2nccnc2c(=O)n1CCc1ccccc1)Nc1nccs1,enzyme activity,inhibitor,,,10 µM,inhibition,-2%
CNCc1ccc(-c2cc(-c3nc(-c4ccc(S(=O)(=O)C(C)C)cc4)cnc3N)on2)cc1,enzyme activity,inhibitor,,,2 µM,inhibition,6%
CC(C)(C)C(=O)c1sc(NC2CCCCC2)nc1N,enzyme activity,inhibitor,,,10 µM,remaining activity,94%
Cc1[nH]c(/C=C2\C(=O)Nc3ccc(F)cc32)c(C)c1C(=O)N[C@H]1CCN(C(=O)N(C)C)C1,enzyme activity,inhibitor,,,0.1 µM,remaining activity,94%
CCN(CC)CCNC(=O)c1c(C)[nH]c(/C=C2\C(=O)Nc3ccc(F)cc32)c1C,enzyme activity,inhibitor,,,0.3 µM,inhibition,36%
Cn1cnc(Br)c1C1=CN(c2ncnc3[nH]cnc23)CCS1,enzyme activity,inhibitor,radiometric,,50 nM,inhibition,17.1%
Cc1cc(-n2nc(Cc3cc(F)cc(C(F)(F)F)c3)nc2C)ccc1C(N)=O,cell-free assay,,competition with immobilised ligand,,1 µM,remaining binding,100%
CCN(CC)Cc1cc(Nc2ccnc3cc(Cl)ccc23)ccc1O,cell-free assay,,competition with immobilised ligand,,10 µM,remaining binding,96%
O=C(NCc1ncc(C(F)(F)F)cc1Cl)c1ccc2c(c1)C1(CCS(=O)(=O)CC1)[C@H](C1CC1)N2S(=O)(=O)c1ccc(F)cc1,cell-free assay,,competition with immobilised ligand,,1 µM,remaining binding,98%
CN1CC(Oc2cnc(C#N)cc2-c2ccn3nc(NC(=O)C4CC4)cc3c2)C1,enzyme activity,inhibitor,,,1 µM,inhibition,13%
O=C(Nc1ccc(Oc2ccc(F)cc2)cc1)N1CCc2ncccc2[C@H]1c1ccc(F)cc1,cell-free assay,,competition with immobilised ligand,,1 µM,remaining binding,98%
O=C1Nc2ccc(Cl)cc2C1=Cc1cc(Cl)c(O)c(Cl)c1,cell-free assay,,,,0.5 µM,remaining signal,96.8%
O=C(O)[C@@H]1[C@@H](Cn2nnc3ccccc3c2=O)CC[C@H]1C(=O)c1ccc(OCCC2CCOCC2)cc1,cell-free assay,,competition with immobilised ligand,,1 µM,remaining binding,81%
CNC(=O)c1cc(Oc2ccc(NC(=O)Nc3ccc(Cl)c(C(F)(F)F)c3)cc2)ccn1,enzyme activity,inhibitor,,,0.3 µM,inhibition,0%
FC(F)(F)Oc1cccc(-c2cnc3ccc(-c4ccncc4)nn23)c1,enzyme activity,inhibitor,radiometric,,5 µM,activity vs control,73%
CCCOc1ccc([C@H]2[C@H](C(=O)O)[C@@H](c3ccc4c(c3)OCO4)CN2CC(=O)Nc2c(CC)cccc2CC)cc1,cell-free assay,,competition with immobilised ligand,,1 µM,remaining binding,66%
COc1cc2ncnc(Nc3ccc(Oc4ccccc4)cc3C)c2cc1OC,enzyme activity,inhibitor,,,1 µM,inhibition,11%
N#CCCc1ccc2c(c1)-c1[nH]c3ccc([N+](=O)[O-])cc3c1CC(=O)N2,cell-free assay,,,,0.5 µM,remaining signal,97.1%
Cc1ccc(Nc2nccc(N(C)c3ccc4c(C)n(C)nc4c3)n2)cc1S(N)(=O)=O,enzyme activity,inhibitor,,,10 µM,inhibition,1%
CN(C)C1CCN(CC#Cc2nn(C3CCCC3)c3nc(NCc4ccccc4)ncc23)C1 (centres unmarked),enzyme activity,inhibitor,FRET,,10 µM,inhibition,13%
CC(C)(O)[C@H]1CC[C@H](Nc2ccc3ncc(-c4cccc(C(F)(F)F)c4)n3n2)CC1,enzyme activity,inhibitor,,,1 µM,remaining activity,79.5%
